# Calls of active or inactive are those of the source. The calls are words filed in the database; no cut-off is given here.
# How the values were obtained:
# Rattus norvegicus [1] = test: Diuretic activity in acute sodium loaded Wistar rat assessed as urine volume at 50 mg/kg, po measured for 0 to 5 hrs post drug dosing relative to urea; format: functional
# Procedure, shortened: (§1)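 Female Wistar rats (150–200 g), fasted 16 h. Drug in 1% saline given orally at 15 mL/kg; animals kept in individual metabolic cages with water ad libitum. Urine collected 0–5 h. Each test had vehicle and urea (1000 mg/kg) groups. Na⁺ and K⁺ measured by flame photometry, Cl⁻ by chloride analyzer. Group means for volume and each ion expressed as a ratio to the urea group.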
# Rattus norvegicus [2] = test: Diuretic activity in acute sodium loaded Wistar rat assessed as urine volume at 25 mg/kg, po measured for 0 to 5 hrs post drug dosing relative to urea; format: functional; procedure, shortened: as §1
# Rattus norvegicus [3] = test: Diuretic activity in acute sodium loaded Wistar rat assessed as sodium level in urine at 50 mg/kg, po measured for 0 to 5 hrs post drug dosing by flame photometer relative to urea; format: functional; procedure, shortened: as §1
# Rattus norvegicus [4] = test: Diuretic activity in acute sodium loaded Wistar rat assessed as sodium level in urine at 25 mg/kg, po measured for 0 to 5 hrs post drug dosing by flame photometer relative to urea; format: functional; procedure, shortened: as §1
# Rattus norvegicus [5] = test: Diuretic activity in acute sodium loaded Wistar rat assessed as potassium level in urine at 50 mg/kg, po measured for 0 to 5 hrs post drug dosing by flame photometer relative to urea; format: functional; procedure, shortened: as §1
# Rattus norvegicus [6] = test: Diuretic activity in acute sodium loaded Wistar rat assessed as potassium level in urine at 25 mg/kg, po measured for 0 to 5 hrs post drug dosing by flame photometer relative to urea; format: functional; procedure, shortened: as §1
# Rattus norvegicus [7] = test: Diuretic activity in acute sodium loaded Wistar rat assessed as chloride level in urine at 50 mg/kg, po measured for 0 to 5 hrs post drug dosing by chloride analyzer relative to urea; format: functional; procedure, shortened: as §1
# Mus musculus = test: Antidepressant activity in CD-1 mouse at 25 mg/kg, ip administered 30 mins prior to tetrabenazine challenge measured after 30 mins by tetrabenazine assay; format: functional, organism-based; set-up: dose 25 mg/kg
# Rattus norvegicus [8] = test: Antihypertensive activity in spontaneous hypertensive rat assessed as drop in systolic blood pressure at 50 mg/kg, po administered at 0 hrs on days 1, 2 and 3 measured at 2 hrs after drug dose on day 3 by indirect tail-cuff method; format: functional, Artery
# Procedure, shortened: (§2)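 Spontaneously hypertensive rats, tail-cuff (indirect) systolic pressure. Pairs of rats held in a wire basket, conditioned 20 min in a 40 °C incubator. Each reading is the mean of 3–5 determinations. Rats had 2-week training for baseline; those below 175 mmHg were excluded. Oral dosing at 0 h on days 1–3 in groups of six, read before dosing and 2 h after the day-3 dose; paired t test.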
# Rattus norvegicus [9] = test: Antihypertensive activity in spontaneous hypertensive rat assessed as drop in systolic blood pressure at 25 mg/kg, po administered at 0 hrs on days 1, 2 and 3 measured at 2 hrs after drug dose on day 3 by indirect tail-cuff method; format: functional, Artery; procedure, shortened: as §2
# Rattus norvegicus [10] = test: Diuretic activity in acute sodium loaded Wistar rat assessed as chloride level in urine at 25 mg/kg, po measured for 0 to 5 hrs post drug dosing by chloride analyzer relative to urea; format: functional; procedure, shortened: as §1
# Rattus norvegicus [11] = test: Antihypertensive activity in spontaneous hypertensive rat assessed as drop in systolic blood pressure at 10 mg/kg, po administered at 0 hrs on days 1, 2 and 3 measured at 2 hrs after drug dose on day 3 by indirect tail-cuff method; format: functional, Artery; procedure, shortened: as §2
# Rattus norvegicus [12] = test: Diuretic activity in acute sodium loaded Wistar rat assessed as urine volume at 10 mg/kg, po measured for 0 to 5 hrs post drug dosing relative to urea; format: functional; procedure, shortened: as §1
# Rattus norvegicus [13] = test: Diuretic activity in acute sodium loaded Wistar rat assessed as urine volume at 5 mg/kg, po measured for 0 to 5 hrs post drug dosing relative to urea; format: functional; procedure, shortened: as §1
# Rattus norvegicus [14] = test: Diuretic activity in acute sodium loaded Wistar rat assessed as urine volume at 2 mg/kg, po measured for 0 to 5 hrs post drug dosing relative to urea; format: functional; procedure, shortened: as §1
# Rattus norvegicus [15] = test: Diuretic activity in acute sodium loaded Wistar rat assessed as sodium level in urine at 10 mg/kg, po measured for 0 to 5 hrs post drug dosing by flame photometer relative to urea; format: functional; procedure, shortened: as §1
# Rattus norvegicus [16] = test: Diuretic activity in acute sodium loaded Wistar rat assessed as sodium level in urine at 5 mg/kg, po measured for 0 to 5 hrs post drug dosing by flame photometer relative to urea; format: functional; procedure, shortened: as §1
# Rattus norvegicus [17] = test: Diuretic activity in acute sodium loaded Wistar rat assessed as sodium level in urine at 2 mg/kg, po measured for 0 to 5 hrs post drug dosing by flame photometer relative to urea; format: functional; procedure, shortened: as §1
# Rattus norvegicus [18] = test: Diuretic activity in acute sodium loaded Wistar rat assessed as potassium level in urine at 10 mg/kg, po measured for 0 to 5 hrs post drug dosing by flame photometer relative to urea; format: functional; procedure, shortened: as §1
# Rattus norvegicus [19] = test: Diuretic activity in acute sodium loaded Wistar rat assessed as potassium level in urine at 5 mg/kg, po measured for 0 to 5 hrs post drug dosing by flame photometer relative to urea; format: functional; procedure, shortened: as §1
# Rattus norvegicus [20] = test: Diuretic activity in acute sodium loaded Wistar rat assessed as potassium level in urine at 2 mg/kg, po measured for 0 to 5 hrs post drug dosing by flame photometer relative to urea; format: functional; procedure, shortened: as §1
# Rattus norvegicus [21] = test: Diuretic activity in acute sodium loaded Wistar rat assessed as chloride level in urine at 10 mg/kg, po measured for 0 to 5 hrs post drug dosing by chloride analyzer relative to urea; format: functional; procedure, shortened: as §1
# Rattus norvegicus [22] = test: Diuretic activity in acute sodium loaded Wistar rat assessed as chloride level in urine at 5 mg/kg, po measured for 0 to 5 hrs post drug dosing by chloride analyzer relative to urea; format: functional; procedure, shortened: as §1
# Rattus norvegicus [23] = test: Diuretic activity in acute sodium loaded Wistar rat assessed as chloride level in urine at 2 mg/kg, po measured for 0 to 5 hrs post drug dosing by chloride analyzer relative to urea; format: functional; procedure, shortened: as §1
# Rattus norvegicus [24] = test: Hypotensive activity in DOCA rat at 25 to 50 mg/kg, po; format: functional, organism-based
# Canis familiaris [25] = test: Antihypertensive activity in acute anesthetized dog at 10 mg/kg, iv; format: functional, organism-based; set-up: dose 10 mg/kg; settings: Canis lupus familiaris
# Canis familiaris [26] = test: Diuretic activity in dog at 1 to 50 mg/kg, po; format: functional, organism-based; settings: Canis lupus familiaris, Urine
# Canis familiaris [27] = test: Diuretic activity in dog at 20 mg/kg, iv; format: functional, organism-based; set-up: dose 20 mg/kg; settings: Canis lupus familiaris, Urine
# Rhesus monkey = test: Diuretic activity in rhesus monkey at 10 to 20 mg/kg, po; format: functional, organism-based; settings: Macaca mulatta, Urine
# Rattus norvegicus [28] = test: Antihypertensive activity in spontaneous hypertensive rat assessed as drop in systolic blood pressure at 100 mg/kg, po administered at 0 hrs on days 1, 2 and 3 measured at 2 hrs after drug dose on day 3 by indirect tail-cuff method; format: functional, Artery; procedure, shortened: as §2
compound,measurement,setting,value
COc1ccc(SN2CCC3(CC2)OC(c2ccccc2)c2ccccc23)cc1 (stereo not given),Ratio,Rattus norvegicus [1],1.47
same,Ratio,Rattus norvegicus [2],1.4
same,Ratio,Rattus norvegicus [3],1.78
same,Ratio,Rattus norvegicus [4],0.97
same,Ratio,Rattus norvegicus [5],0.8
same,Ratio,Rattus norvegicus [6],0.84
same,Ratio,Rattus norvegicus [7],1.47
same,Activity,Mus musculus,inactive
same,Activity,Rattus norvegicus [8],14 mmHg
O=S(=O)(c1ccccc1)N1CCC2(CC1)OC(c1ccccc1)c1ccccc12 (stereo not given),Ratio,Rattus norvegicus [1],0.63
same,Ratio,Rattus norvegicus [3],0.7
same,Ratio,Rattus norvegicus [5],0.57
same,Ratio,Rattus norvegicus [7],0.79
same,Activity,Mus musculus,inactive
same,Activity,Rattus norvegicus [8],13 mmHg
O=[N+]([O-])c1ccc(SN2CCC3(CC2)OC(c2ccccc2)c2ccccc23)cc1 (stereo not given),Activity,Rattus norvegicus [9],9 mmHg
same,Ratio,Rattus norvegicus [1],1.73
same,Ratio,Rattus norvegicus [2],0.59
same,Ratio,Rattus norvegicus [3],2.41
same,Ratio,Rattus norvegicus [4],0.76
same,Ratio,Rattus norvegicus [5],1.2
same,Ratio,Rattus norvegicus [6],0.58
same,Ratio,Rattus norvegicus [7],2.3
same,Ratio,Rattus norvegicus [10],0.75
same,Activity,Mus musculus,inactive
N=C(N)NCCN1CCCCCCC1 [GUANETHIDINE],Activity,Rattus norvegicus [11],34 mmHg
NS(=O)(=O)c1cc2c(cc1Cl)N=CNS2(=O)=O [CHLOROTHIAZIDE],Ratio,Rattus norvegicus [1],1.6
same,Ratio,Rattus norvegicus [3],2.2
same,Ratio,Rattus norvegicus [5],1.1
c1ccc(SN2CCC3(CC2)OC(c2ccccc2)c2ccccc23)cc1 (stereo not given),Activity,Rattus norvegicus [9],44 mmHg
same,Ratio,Rattus norvegicus [1],1.71
same,Ratio,Rattus norvegicus [2],2.2
same,Ratio,Rattus norvegicus [12],1.49
same,Ratio,Rattus norvegicus [13],1.2
same,Ratio,Rattus norvegicus [14],1
same,Ratio,Rattus norvegicus [3],1.83
same,Ratio,Rattus norvegicus [4],2.5
same,Ratio,Rattus norvegicus [15],1.69
same,Ratio,Rattus norvegicus [16],1.31
same,Ratio,Rattus norvegicus [17],1.2
same,Ratio,Rattus norvegicus [5],0.97
same,Ratio,Rattus norvegicus [6],1.2
same,Ratio,Rattus norvegicus [18],0.94
same,Ratio,Rattus norvegicus [19],0.86
same,Ratio,Rattus norvegicus [20],0.74
same,Ratio,Rattus norvegicus [7],1.85
same,Ratio,Rattus norvegicus [21],1.62
same,Ratio,Rattus norvegicus [22],1.43
same,Ratio,Rattus norvegicus [23],1.19
same,Activity,Rattus norvegicus [24],Active
same,Activity,Canis familiaris [25],inactive
same,Activity,Canis familiaris [26],inactive
same,Activity,Canis familiaris [27],inactive
same,Activity,Rhesus monkey,inactive
same,Activity,Mus musculus,inactive
same,Activity,Rattus norvegicus [8],66 mmHg
[O-][S+](c1ccccc1)N1CCC2(CC1)OC(c1ccccc1)c1ccccc12 (stereo not given),Activity,Rattus norvegicus [28],22 mmHg
same,Ratio,Rattus norvegicus [1],1.74
same,Ratio,Rattus norvegicus [2],0.81
same,Ratio,Rattus norvegicus [3],2.2
same,Ratio,Rattus norvegicus [4],1.22
same,Ratio,Rattus norvegicus [5],1
same,Ratio,Rattus norvegicus [6],0.68
same,Ratio,Rattus norvegicus [10],1.18
same,Activity,Mus musculus,inactive
